Laboratory results taken from ChEMBL document CHEMBL1122940, “Cyclic guanidines. 17. Novel (N-substituted amino)imidazo[2,1-b]quinazolin-2 ones: water-soluble platelet aggregation inhibitors” (J Med Chem, 1985).

Key:
[1] = species: Rattus norvegicus; assay: In vitro inhibition of blood platelet aggregation (collagen) in rats; assay type: functional
[2] = system: Rattus norvegicus; assay: Ex vivo in vitro inhibition of blood platelet aggregation (ADP) in rats at oral dose 10 mg/kg 1 hour before the test; assay type: functional
[3] = system: Rattus norvegicus; assay: Ex vivo inhibition of blood platelet aggregation (collagen) in rats at oral dose 10 mg/kg 1 hour before the test; assay type: functional
[4] = species: Rattus norvegicus; assay: In vitro inhibition of blood platelet aggregation (ADP) in rats; assay type: functional
[5] = system: Rattus norvegicus; assay: Ex vivo in vitro inhibition of blood platelet aggregation (ADP) in rats at oral dose 10 mg/kg 1 hour before the tes; assay type: functional
[6] = system: Rattus norvegicus; assay: Change in heart rate 5 hours after oral administration at dose 50 mg/kg; assay type: functional
[7] = system: Rattus norvegicus; assay: Change in heart rate 2 hours after oral administration at dose 50 mg/kg; assay type: functional
[8] = system: Rattus norvegicus; assay: Decrease in systolic BP 7 hours after oral administration at dose 50 mg/kg; assay type: functional
[9] = system: Rattus norvegicus; assay: Duration of inhibition of blood platelet aggregation in rats (ADP) 3 hours after oral administration at dose 10 mg/kg; assay type: functional
Procedure, shortened: (§1)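 Rats got a single oral dose of 10 mg/kg, and controls got vehicle alone. Blood was collected 3 h later and aggregation was run ex vivo. Collagen-induced aggregation was read as ΔA/min and ADP-induced aggregation as ΔA. Values are mean ± SD of five animals, with percent inhibition versus vehicle control.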

[10] = system: Rattus norvegicus; assay: Change in heart rate 7 hours after oral administration at dose 50 mg/kg; assay type: functional
[11] = system: Rattus norvegicus; assay: Duration of inhibition of blood platelet aggregation in rats (collagen) 3 hours after oral administration at dose 10 mg/kg; assay type: functional; procedure, shortened: as §1
[12] = system: Rattus norvegicus; assay: Decrease in systolic BP 3 hours after oral administration at dose 50 mg/kg; assay type: functional
[13] = system: Rattus norvegicus; assay: Change in heart rate 3 hours after oral administration at dose 50 mg/kg; assay type: functional
[14] = system: Rattus norvegicus; assay: Decrease in systolic BP 1 hour after oral administration at dose 50 mg/kg; assay type: functional
[15] = system: Rattus norvegicus; assay: Decrease in systolic BP 2 hours after oral administration at dose 50 mg/kg; assay type: functional
[16] = system: Rattus norvegicus; assay: Decrease in systolic BP 5 hours after oral administration at dose 50 mg/kg; assay type: functional
[17] = system: Rattus norvegicus; assay: Change in heart rate 1 hour after oral administration at dose 50 mg/kg; assay type: functional
[18] = system: Rattus norvegicus; assay: Duration of inhibition of blood platelet aggregation in rats (collagen) 3 hr after oral administration at dose 10 mg/kg; assay type: functional; procedure, shortened: as §1
[19] = system: Rattus norvegicus; assay: Inhibition of blood platelet aggregation in rats (collagen) after intravenous infusion at dose 10 mg/kg after 10 min; assay type: functional
Procedure, shortened: (§2)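 Compounds were dissolved in physiological saline and infused continuously through the femoral vein into fed rats under pentobarbital anesthesia, at 1 mg/kg over 15 min or 10 mg/kg over 10 min. Citrated cardiac blood was drawn 15 or 10 min later, and aggregation was measured as in the in vitro test. Collagen was read as ΔA/min and ADP as ΔA. Values are mean ± SD of five animals, as percent inhibition versus control.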

[20] = system: Rattus norvegicus; assay: Inhibition of blood platelet aggregation in rats (ADP) after intravenous infusion at dose 10 mg/kg after 10 min; assay type: functional; procedure, shortened: as §2
[21] = system: Rattus norvegicus; assay: Ex vivo in vitro inhibition of blood platelet aggregation (ADP) in rats at oral dose 10 mg/kg 1 hour before the test; Platelet aggregation could not be measured optically because this compound causes hemolysis; assay type: functional, organism-based; parameters: dose 10 mg/kg
[22] = system: Rattus norvegicus; assay: Ex vivo inhibition of blood platelet aggregation (collagen) in rats at oral dose 10 mg/kg 1 hour before the test; Platelet aggregation could not be measured optically because this compound causes hemolysis; assay type: functional, organism-based; parameters: dose 10 mg/kg
[23] = system: Rattus norvegicus; assay: Inhibition of blood platelet aggregation in rats (ADP) after intravenous infusion at dose 1 mg/kg after 15 min; assay type: functional; procedure, shortened: as §2
[24] = system: Rattus norvegicus; assay: Inhibition of blood platelet aggregation in rats (collagen) after intravenous infusion at dose 1 mg/kg after 15 min; assay type: functional; procedure, shortened: as §2

| Compound | EC50 [1] [nM] | platelet aggregation [2] | platelet aggregation rate [3] | EC50 [4] [nM] | further results |
| --- | --- | --- | --- | --- | --- |
| O=C1CN2Cc3c(sc4c3CCCC4)N=C2N1 | 100 | 0.112 ΔA | 0.073 ΔA/min |  |  |
| O=C1CN2Cc3ccc(N4CCOCC4)cc3N=C2N1 |  |  |  | 96000 |  |
| CCN(CC)c1ccc2c(c1Cl)CN1CC(=O)NC1=N2 | 1300 | 0.201 ΔA | 0.041 ΔA/min | 5600 |  |
| O=C1CN2Cc3ccc(N4CCCCC4)cc3N=C2N1 | 8000 |  |  | 46000 |  |
| CC1CCCCN1c1ccc2c(c1Cl)CN1CC(=O)NC1=N2 (stereo not drawn) | 1400 |  |  | 4000 |  |
| O=C1CN2Cc3c(ccc(N4CCCCC4)c3Cl)NC2=N1 | 1200 |  |  | 7900 |  |
| CC1CCN(c2ccc3c(c2Cl)CN2CC(=O)NC2=N3)CC1 | 2300 |  |  | 4000 |  |
| CN(C)c1cccc2c1CN1CC(=O)NC1=N2 | 1500 |  |  | 2700 |  |
| O=C1CN2Cc3c(ccc(Cl)c3Cl)N=C2N1 [ANAGRELIDE] |  |  | 0.067 ΔA/min |  | platelet aggregation [5]: 0.248 ΔA |
| CN(C)c1cc2c(cc1Cl)NC1=NC(=O)CN1C2 | 440 | 0.15 ΔA | 0.082 ΔA/min | 1100 | Change in heart rate [6]: 46%; Change in heart rate [7]: 50%; Change in BP [8]: 23 mmHg; platelet aggregation [9]: 0.171 ΔA; Change in heart rate [10]: 41%; platelet aggregation rate [11]: 0.136 ΔA/min; Change in BP [12]: 26 mmHg; Change in heart rate [13]: 47%; Change in BP [14]: 30 mmHg; Change in BP [15]: 27 mmHg; Change in BP [16]: 28 mmHg; Change in heart rate [17]: 42% |
| O=C1CN2Cc3cc(N4CCCCC4)c(Cl)cc3N=C2N1 | 460 | 0.137 ΔA | 0.039 ΔA/min | 400 | platelet aggregation [9]: 0.189 ΔA; platelet aggregation rate [18]: 0.18 ΔA/min |
| CN1CCN(c2ccc3c(c2Cl)CN2CC(=O)NC2=N3)CC1 | 3000 | 0.189 ΔA | 0.149 ΔA/min | 8000 |  |
| O=C1CN2Cc3c(ccc(N4CCCC4)c3Cl)NC2=N1 | 2700 |  |  | 3000 |  |
| Cc1cc2c(cc1N1CCCCC1)NC1=NC(=O)CN1C2 |  |  |  | 220000 |  |
| O=C1CN2Cc3cc(N4CCOCC4)ccc3N=C2N1 | 2000 | 0.201 ΔA | 0.154 ΔA/min | 5000 | platelet aggregation rate [19]: 0.09 ΔA/min; platelet aggregation [20]: 0.202 ΔA |
| O=C1CN2Cc3c(cccc3N3CCCCC3)NC2=N1 | 20000 |  |  | 22500 |  |
| O=C1CN2Cc3cc(N4CCOCC4)c(Cl)cc3N=C2N1 | 100 | 0.122 ΔA | 0.055 ΔA/min | 360 |  |
| O=C1CN2Cc3c(Cl)cc(N4CCCCC4)cc3N=C2N1 |  |  |  | 350000 |  |
| CN(Cc1ccccc1)c1ccc2c(c1)CN1CC(=O)NC1=N2 |  |  |  | 26000 |  |
| CN(C)c1cc(Cl)c2c(c1)NC1=NC(=O)CN1C2 |  |  |  | 290000 |  |
| Cc1cc2c(cc1N1CCCCC1)CN1CC(=O)NC1=N2 | 580 |  |  | 5400 | Inhibition [21]: Platelet aggregation could not be measured optically because this compound causes hemolysis; Inhibition [22]: Platelet aggregation could not be measured optically because this compound causes hemolysis |
| CN(C)c1ccc2c(c1Cl)CN1CC(=O)NC1=N2 | 1200 | 0.098 ΔA | 0.019 ΔA/min | 7000 | Change in heart rate [6]: 41%; Change in heart rate [7]: 46%; Change in BP [8]: 34 mmHg; platelet aggregation rate [19]: 0 ΔA/min; Change in heart rate [10]: 38%; platelet aggregation [20]: 0.208 ΔA; Change in BP [12]: 35 mmHg; Change in heart rate [13]: 43%; Change in BP [14]: 45 mmHg; Change in BP [15]: 43 mmHg; Change in BP [16]: 36 mmHg; Change in heart rate [17]: 46% |
| CC1CCCCN1c1ccc2c(c1)CN1CC(=O)NC1=N2 (stereo not drawn) | 1700 |  | 0.145 ΔA/min | 2000 | platelet aggregation [5]: 0.19 ΔA |
| CN(C)c1ccc2c(c1)CN1CC(=O)NC1=N2 | 1400 | 0.193 ΔA | 0.071 ΔA/min | 5400 | platelet aggregation [23]: 0.142 ΔA; platelet aggregation rate [24]: 0.058 ΔA/min; platelet aggregation [9]: 0.16 ΔA; platelet aggregation rate [18]: 0.154 ΔA/min |
| CC1CCN(c2ccc3c(c2)CN2CC(=O)NC2=N3)CC1 | 18000 | 0.188 ΔA | 0.122 ΔA/min | 2800 |  |
| O=C1CN2Cc3cc(N4CCCC4)ccc3N=C2N1 | 1900 |  |  | 2600 |  |
| CNc1ccc2c(c1)CN1CC(=O)NC1=N2 |  |  |  | 24000 |  |
| Nc1ccc2c(c1)CN1CC(=O)NC1=N2 | 16000 |  |  | 170000 |  |
| O=C1CN2Cc3cc(N4CCCCC4)ccc3N=C2N1 | 330 | 0.121 ΔA | 0.068 ΔA/min | 3800 | Change in heart rate [6]: 25%; platelet aggregation [23]: 0.116 ΔA; Change in heart rate [7]: 32%; Change in BP [8]: 9 mmHg; platelet aggregation rate [24]: 0 ΔA/min; platelet aggregation [9]: 0.158 ΔA; Change in heart rate [10]: 17%; Change in BP [12]: 12 mmHg; Change in heart rate [13]: 27%; Change in BP [14]: 18 mmHg; Change in BP [15]: 12 mmHg; platelet aggregation rate [18]: 0.118 ΔA/min; Change in BP [16]: 12 mmHg; Change in heart rate [17]: 27% |
